# Experimental data as given in ChEMBL document CHEMBL5038619, “Interfering with the Tumor-Immune Interface: Making Way for Triazine-Based Small Molecules as Novel PD-L1 Inhibitors” (J Med Chem, 2021).
# Calls of active or inactive are those of the source. No cut-off for these calls is given here.
# Assays:
# [1] = target: T1, Programmed cell death protein 1/Programmed cell death 1 ligand 1 (Homo sapiens, UniProt Q9NZQ7); assay: Inhibition of human recombinant PD-1/PDL-1 interaction measured by HTRF assay; assay type: protein-complex assay
# [2] = target: T1, Programmed cell death protein 1/Programmed cell death 1 ligand 1; assay: Inhibition of PD-1/PDL-1 (unknown origin) binding; assay type: protein-complex assay
# [3] = test system: PC-9; assay: Cytotoxicity against human PC-9 cells assessed as reduction in cell viability at 100 uM for 24 hrs by CCK-8 assay; assay type: toxicity, cell-based; settings: pc-9, 24 h
# Summary of the method: (§1)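 Cells were seeded at 1×10^4/well in triplicate and exposed to 0.1–100 μM compound with DMSO held at 0.02% in all wells. Untreated wells served as reference. After 24 or 48 h at 37 °C, 5% CO2, viability was read by CCK-8 at 450 nm (reference 600 nm). Results are percent survival versus untreated, mean ± SD of three independent experiments in triplicate.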
# [4] = test system: HCC827; assay: Cytotoxicity against human HCC827 cells assessed as reduction in cell viability at 100 uM for 48 hrs by CCK-8 assay; assay type: functional, cell-based; summary of the method: as §1
# [5] = test system: PC-9; assay: Immunomodulatory activity in human PC9 cells expressing PD-L1 co-cultured stimulated PMBC cells assessed as induction of apoptosis at 1 uM for 48 hr by Annexin V-FITC and propidium iodide based flow cytometry; assay type: functional, cell-based
# Summary of the method: (§2)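 In the same PBMC/cancer-cell co-culture (1 μM compound for 1 h before TransAct anti-CD3/CD28 stimulation, 1 μg/mL each), cells were harvested after 48 h. They were stained with annexin V-FITC/PI and analysed by flow cytometry. Results are mean fraction of annexin V+ cells ± SD, three independent experiments.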
# [6] = Cytotoxicity against human PBMC cells assessed as reduction in cell viability at 100 uM for 48 hrs by CCK-8 assay; assay type: toxicity, cell-based; summary of the method: as §1
# [7] = test system: HCC827; assay: Immunomodulatory activity in human HCC827 cells expressing PD-L1 co-cultured stimulated PMBC cells assessed as IFN-gamma release level at 1 uM measured after 48 hr by ELISA; assay type: functional, cell-based
# Summary of the method: (§3)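 Co-culture: PC9 or HCC827 cells (2×10^5/well) plus 2×10^6 PBMCs, 1 μM compound, then anti-CD3/anti-CD28 TransAct (1 μg/mL each) 1 h later. After 48 h, IFN-γ in the medium was measured by sandwich ELISA (450 nm). Values are mean ± SD of three independent experiments in triplicate; two-sided t-test.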
# [8] = test system: HaCaT; assay: Cytotoxicity against human HaCaT cells assessed as reduction in cell viability at 100 uM for 48 hrs by CCK-8 assay; assay type: toxicity, cell-based; summary of the method: as §1
# [9] = test system: PC-9; assay: Immunomodulatory activity in human PC9 cells expressing PD-L1 co-cultured stimulated PMBC cells assessed as IFN-gamma release level at 1 uM measured after 48 hr by ELISA; assay type: functional, cell-based; summary of the method: as §3
# [10] = test system: PC-9; assay: Cytotoxicity against human PC-9 cells assessed as reduction in cell viability at 10 uM for 48 hrs by CCK-8 assay; assay type: toxicity, cell-based; settings: pc-9, 48 h; summary of the method: as §1
# [11] = test system: HCC827; assay: Cytotoxicity against human HCC827 cells assessed as reduction in cell viability at 10 uM for 24 hrs by CCK-8 assay; assay type: toxicity, cell-based; settings: hcc827, 24 h; summary of the method: as §1
# [12] = test system: HaCaT; assay: Cytotoxicity against human HaCaT cells assessed as reduction in cell viability at 10 uM for 48 hrs by CCK-8 assay; assay type: toxicity, cell-based; summary of the method: as §1
# [13] = test system: PC-9; assay: Cytotoxicity against human PC-9 cells assessed as reduction in cell viability at 100 uM for 48 hrs by CCK-8 assay; assay type: toxicity, cell-based; settings: pc-9, 48 h; summary of the method: as §1
# [14] = test system: PC-9; assay: Immunomodulatory activity in human PC9 cells expressing PD-L1 co-cultured stimulated PMBC cells assessed as reduction in cell viability at 1 uM for 48 hr by CCK8 assay; assay type: functional, cell-based
# Summary of the method: (§4)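 PC9 or HCC827 cells were co-cultured 48 h with PBMCs, treated with 1 μM compound and stimulated 1 h later with anti-CD3/anti-CD28 (1 μg/mL each). PBMCs were then removed by PBS washes and viability of the remaining cancer cells was read by CCK-8. Results are percent survival versus untreated, mean ± SD of three independent experiments in triplicate.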
# [15] = target: Programmed cell death 1 ligand 1 (Homo sapiens) (UniProt Q9NZQ7); settings: dose 32.0 µM
# [16] = test system: HCC827; assay: Immunomodulatory activity in human HCC827 cells expressing PD-L1 co-cultured stimulated PMBC cells assessed as induction of apoptosis at 1 uM for 48 hr by Annexin V-FITC and propidium iodide based flow cytometry; assay type: functional, cell-based; summary of the method: as §2
# [17] = test system: HCC827; assay: Cytotoxicity against human HCC827 cells assessed as reduction in cell viability at 10 uM for 48 hrs by CCK-8 assay; assay type: toxicity, cell-based; settings: hcc827, 48 h; summary of the method: as §1
# [18] = test system: HCC827; assay: Immunomodulatory activity in human HCC827 cells expressing PD-L1 co-cultured stimulated PMBC cells assessed as morphological changes at 1 uM measured after 48 hrs by phase-contrast microscopy; assay type: functional, cell-based
# Summary of the method: (§5)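 PC9 or HCC827 cells (2×10^5/well, 24 h) were co-cultured with 2×10^6 PBMCs. Compound was added at 1 μM, and 1 h later PBMCs were stimulated with anti-CD3/anti-CD28 TransAct (1 μg/mL each). Controls were unstimulated PBMCs and untreated cancer cells. After 48 h, phase-contrast microscopy was used to look for junction disruption, nuclear swelling, vacuolization, cytosol shrinkage and membrane rupture.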
# [19] = test system: HaCaT; assay: Cytotoxicity against human HaCaT cells assessed as reduction in cell viability at 10 uM for 24 hrs by CCK-8 assay; assay type: toxicity, cell-based; summary of the method: as §1
# [20] = test system: PC-9; assay: Immunomodulatory activity in human PC9 cells expressing PD-L1 assessed as morphological changes at 1 uM measured after 48 hrs by phase-contrast microscopy; assay type: functional, cell-based
# [21] = test system: PC-9; assay: Immunomodulatory activity in human PC9 cells expressing PD-L1 co-cultured stimulated PMBC cells assessed as morphological changes at 1 uM measured after 48 hrs by phase-contrast microscopy; assay type: functional, cell-based; summary of the method: as §5
# [22] = Cytotoxicity against human PBMC cells assessed as reduction in cell viability at 10 uM for 24 hrs by CCK-8 assay; assay type: toxicity, cell-based; summary of the method: as §1
# [23] = test system: HCC827; assay: Cytotoxicity against human HCC827 cells assessed as reduction in cell viability at 100 uM for 24 hrs by CCK-8 assay; assay type: toxicity, cell-based; settings: hcc827, 24 h; summary of the method: as §1
# [24] = test system: HaCaT; assay: Cytotoxicity against human HaCaT cells assessed as reduction in cell viability at 100 uM for 24 hrs by CCK-8 assay; assay type: toxicity, cell-based; summary of the method: as §1
# [25] = test system: HCC827; assay: Immunomodulatory activity in human HCC827 cells expressing PD-L1 assessed as morphological changes at 1 uM measured after 48 hrs by phase-contrast microscopy; assay type: functional, cell-based
# [26] = test system: PC-9; assay: Cytotoxicity against human PC-9 cells assessed as reduction in cell viability at 10 uM for 24 hrs by CCK-8 assay; assay type: toxicity, cell-based; settings: pc-9, 24 h; summary of the method: as §1
# [27] = test system: HCC827; assay: Immunomodulatory activity in human HCC827 cells expressing PD-L1 co-cultured stimulated PMBC cells assessed as reduction in cell viability at 1 uM for 48 hr by CCK8 assay; assay type: functional, cell-based; summary of the method: as §4
# [28] = Cytotoxicity against human PBMC cells assessed as reduction in cell viability at 10 uM for 48 hrs by CCK-8 assay; assay type: toxicity, cell-based; summary of the method: as §1
# [29] = Cytotoxicity against human PBMC cells assessed as reduction in cell viability at 100 uM for 24 hrs by CCK-8 assay; assay type: toxicity, cell-based; summary of the method: as §1
# [30] = target: Programmed cell death 1 ligand 1 (Homo sapiens) (UniProt Q9NZQ7); assay: Binding affinity to human PD-L1 expressing on exosomes assessed as decrease in […] intensity at 0.5 mM by WL-NMR spectroscopy
# [31] = target: Programmed cell death 1 ligand 1 (Homo sapiens) (UniProt Q9NZQ7); assay: Binding affinity to human PD-L1 expressing on exosomes assessed as decrease in […] intensity at 0.5 mM by STD-NMR spectroscopy
# T1 sequence (Q15116 whole entry): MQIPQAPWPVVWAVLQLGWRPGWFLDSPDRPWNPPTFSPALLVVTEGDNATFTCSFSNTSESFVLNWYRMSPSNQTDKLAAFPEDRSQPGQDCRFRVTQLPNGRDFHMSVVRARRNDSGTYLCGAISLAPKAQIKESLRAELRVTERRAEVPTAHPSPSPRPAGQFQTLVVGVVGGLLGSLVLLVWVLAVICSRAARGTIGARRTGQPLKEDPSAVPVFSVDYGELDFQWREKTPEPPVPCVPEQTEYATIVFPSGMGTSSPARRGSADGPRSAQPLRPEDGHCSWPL
# T1 sequence (Q9NZQ7 whole entry): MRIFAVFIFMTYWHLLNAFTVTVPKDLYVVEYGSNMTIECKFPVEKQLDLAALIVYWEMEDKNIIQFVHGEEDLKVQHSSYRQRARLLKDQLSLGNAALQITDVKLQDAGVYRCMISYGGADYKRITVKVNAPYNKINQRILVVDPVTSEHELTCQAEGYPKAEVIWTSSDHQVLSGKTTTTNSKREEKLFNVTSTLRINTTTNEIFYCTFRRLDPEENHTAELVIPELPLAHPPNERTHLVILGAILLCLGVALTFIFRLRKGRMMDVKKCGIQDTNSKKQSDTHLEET
# Chain of Programmed cell death 1 ligand 1 (Homo sapiens) (Q9NZQ7 whole entry): as above
smiles,measurement,setting,value
CC(=O)NCCNc1nc(OCc2cccc(C#N)c2)nc(OCc2cccc(-c3ccccc3)c2C)n1,IC50,[1],> 5000 nM
Cc1c(COc2ncnc(NCCNS(C)(=O)=O)n2)cccc1-c1ccccc1,IC50,[1],241 nM
CC(=O)NCCNc1nc(O)nc(OCc2cccc(-c3ccccc3)c2C)n1,IC50,[1],> 5000 nM
Cc1c(COc2nc(N[C@@H](Cc3c[nH]cn3)C(=O)O)nc(OCc3cccc(C#N)c3)n2)cccc1-c1ccccc1,IC50,[1],> 5000 nM
Cc1c(COc2ccc(CNCCO)n3cnnc23)cccc1-c1ccc2c(c1)OCCO2,IC50,[2],92.3 nM
CC(=O)NCCNc1nc(C)nc(OCc2cccc(-c3ccccc3)c2C)n1,IC50,[1],> 5000 nM
COc1nc(NCCNC(C)=O)nc(OCc2cccc(-c3ccccc3)c2C)n1,IC50,[1],1530 nM
Cc1c(COc2ccc(CN3CCCC[C@H]3C(=O)NCCN)c(OCc3cccc(C#N)c3)c2)cccc1-c1ccccc1,IC50,[2],9.1 nM
Cc1c(COc2ncnc(NCCS(N)(=O)=O)n2)cccc1-c1ccccc1,IC50,[1],551 nM
CC(=O)NCCNc1ncnc(OCc2cccc(-c3ccccc3)c2C)n1,Activity,[3],Toxic
same,Activity,[4],Toxic
same,Activity,[5],Active
same,Activity,[6],Toxic
same,Activity,[7],Active
same,Activity,[8],Toxic
same,Activity,[9],Active
same,Activity,[10],Non-Toxic
same,Activity,[11],Non-Toxic
same,Activity,[12],Non-Toxic
same,Activity,[13],Toxic
same,Activity,[14],Active
same,Tm,[15],49 °C
same,Activity,[16],Active
same,Activity,[17],Non-Toxic
same,Activity,[18],Active
same,Activity,[19],Non-Toxic
same,Activity,[20],inactive
same,Activity,[21],Active
same,Activity,[22],Non-Toxic
same,Activity,[23],Toxic
same,Activity,[24],Toxic
same,Activity,[25],inactive
same,Activity,[26],Non-Toxic
same,Activity,[27],Active
same,Activity,[28],Non-Toxic
same,IC50,[1],115 nM
COc1nc(OCc2cccc(-c3ccccc3)c2C)ccc1CNCCNC(C)=O,Activity,[3],Toxic
same,Activity,[4],Toxic
same,Activity,[5],Active
same,Activity,[6],Toxic
same,Activity,[7],Active
same,Activity,[8],Toxic
same,Activity,[9],Active
same,Activity,[10],Non-Toxic
same,Activity,[11],Non-Toxic
same,Activity,[12],Non-Toxic
same,Activity,[13],Toxic
same,Activity,[14],Active
same,Activity,[29],Toxic
same,Tm,[15],53 °C
same,Activity,[16],Active
same,Activity,[17],Non-Toxic
same,Activity,[18],Active
same,Activity,[19],Non-Toxic
same,Activity,[20],inactive
same,Activity,[21],Active
same,Activity,[22],Non-Toxic
same,Activity,[23],Toxic
same,Activity,[24],Toxic
same,Activity,[25],inactive
same,Activity,[26],Non-Toxic
same,Activity,[27],Active
same,Activity,[28],Non-Toxic
CC(=O)NCCCNc1ncnc(OCc2cccc(-c3ccccc3)c2C)n1,IC50,[1],2150 nM
COC(=O)[C@H](Cc1c[nH]cn1)Nc1ncnc(OCc2cccc(-c3ccccc3)c2C)n1,Activity,[30],Active
same,Activity,[31],Active
O=C(O)[C@@H]1CCCCN1Cc1ccc(OCc2cccc(-c3ccccc3)c2Br)c(Br)c1,IC50,[2],15 nM
Cc1c(COc2ncnc(N[C@@H](Cc3c[nH]cn3)C(=O)O)n2)cccc1-c1ccccc1,IC50,[1],> 5000 nM
COC(=O)[C@H](Cc1c[nH]cn1)Nc1nc(OCc2cccc(C#N)c2)nc(OCc2cccc(-c3ccccc3)c2C)n1,IC50,[1],> 5000 nM
COc1cc(C(=O)N2CCC3C(c4ccccc4)=CC=CC32)ccc1CNCCO (configuration not stated),IC50,[2],132 nM
Cc1c(COc2ccc(CN[C@H](CO)C(=O)O)c(OCc3cncc(C#N)c3)n2)cccc1-c1ccccc1,IC50,[2],12 nM
CC(C)(C)OC(=O)NCCNc1nc(OCc2ccccc2)nc(N2CCC[C@H]2C(=O)NCc2ccccc2)n1,IC50,[1],> 5000 nM
